Assay type in all cases: cell-based
The target in experiment [1] is T1, Tubulin (Homo sapiens) (UniProt P68371+Q9H4B7+P0DPH7+P68366+Q13509+Q71U36+P04350+Q3ZCM7+P07437+P68363+Q9BQE3+Q6PEY2+Q13885+Q9BVA1+Q9BUF5). Kind of experiment: Stabilization of microtubules in human QBI293 cells assessed as fold change in alpha tubulin levels at 1 uM after 4 hrs by ELISA relative to DMSO. An outline of the steps: (§1)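 QBI293 cells were grown in DMEM with 10% FBS, 2 mM L-glutamine and penicillin/streptomycin, then plated at 6 × 10^5 cells/well and left overnight. Medium was replaced with fresh medium holding vehicle (DMSO) or compound, and cells were incubated 4 h. Whole-cell extract supernatants were protein-normalized by BCA assay. AcTub and α-tubulin were quantified by ELISA against standard curves. Values are fold-change over DMSO, analysed by one-way ANOVA.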
For orientation: In an ELISA, binding on a coated surface is turned into a signal by an enzyme label.

In experiment [2] the target is T1, Tubulin (Homo sapiens). Kind of experiment: Stabilization of microtubules in human QBI293 cells assessed as fold change in acetylated tubulin levels at 10 uM after 4 hrs by ELISA relative to DMSO. In outline:
as §1

Experiment [3] concerns the target T1, Tubulin (Homo sapiens). Kind of experiment: Stabilization of microtubules in human QBI293 cells assessed as fold change in alpha tubulin levels at 10 uM after 4 hrs by ELISA relative to DMSO. In outline:
as §1

The target of experiment [4] is T1, Tubulin (Homo sapiens). The experiment can be described thus: Stabilization of microtubules in human QBI293 cells assessed as increase in acetylated tubulin levels after 4 hrs by ELISA. An outline of the steps:
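QBI293 cells are grown in DMEM with 10% FBS, 2 mM L-glutamine and penicillin/streptomycin, plated at 6 × 10^5 cells/well and incubated overnight. […] Acetyl- and total α-tubulin in whole-cell extract supernatants are measured by ELISA against standard curves, with protein by BCA. Values are fold-change over DMSO; AcTub is also given relative to 100 nM cevipabulin positive control. Significance is by one-way ANOVA.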

For experiment [5], the target named is T1, Tubulin (Homo sapiens). The experiment can be described thus: Stabilization of microtubules in human QBI293 cells assessed as fold change in acetylated tubulin levels at 1 uM after 4 hrs by ELISA relative to cevipabulin.
The target of experiment [6] is T1, Tubulin (Homo sapiens). Kind of experiment: Stabilization of microtubules in human QBI293 cells assessed as fold change in acetylated tubulin levels at 1 uM after 4 hrs by ELISA relative to DMSO. An outline of the steps:
as §1

Experiment [7] addresses T1, Tubulin (Homo sapiens). The experiment can be described thus: Stabilization of microtubules in human QBI293 cells assessed as fold change in acetylated tubulin levels at 10 uM after 4 hrs by ELISA relative to cevipabulin.

For 28 compounds, fold change (FC) and Activity results are on record in ChEMBL document CHEMBL4732138, “Evaluation of the Structure-Activity Relationship of Microtubule-Targeting 1,2,4-Triazolo[1,5-a]pyrimidines Identifies New Candidates for Neurodegenerative Tauopathies” (J Med Chem, 2021).

Take `C[C@H](Nc1c(-c2c(F)cc(C#N)cc2F)c(Cl)nc2ncnn12)C(F)(F)F`: the fold change (FC) in experiment [1] was 0.94; in experiment [2], 3.56; in experiment [3] it was 0.95; in experiment [5], 0.27; in experiment [6], 1.9; in experiment [7], 0.51. Also, the Activity result in experiment [4] is “Dose-dependent effect”.

Consider `CC(C)Nc1c(-c2c(F)cc(F)cc2F)c(Cl)nc2ncnn12`, for which the fold change (FC) worked out at 0.92 in experiment [1]; 2.01 in experiment [2]; 0.98 in experiment [3]; 0.15 in experiment [5]; 1.15 in experiment [6]; 0.27 in experiment [7]. Further, the Activity entry in experiment [4] was “Dose-dependent effect”.

In the case of `CC(C)[C@@H](C)Nc1c(-c2ccc(C#N)cc2F)c(Cl)nc2ncnn12` (stereo in doubt; 68), the fold change (FC) in experiment [1] stood at 0.95; in experiment [2], 2.29; in experiment [3] it was 0.92; in experiment [5], 0.47; in experiment [6] it was 2.15; in experiment [7], 0.5.

Regarding `CC(CF)Nc1c(-c2c(F)cc(F)cc2F)c(Cl)nc2ncnn12` (stereo not given), the fold change (FC) was found to be 0.92 in experiment [1]; 1.5 in experiment [2]; 1.09 in experiment [3]; 0.3 in experiment [5]; 1.32 in experiment [6]; 0.35 in experiment [7]. In experiment [4], the Activity entry was “Dose-dependent effect”.

`C[C@H](Nc1c(-c2c(F)cc(C(F)(F)F)cc2F)c(Cl)nc2ncnn12)C(F)(F)F`: the fold change (FC) was 1.06 in experiment [1]; 1.39 in experiment [2]; 1.02 in experiment [3]; 0.13 in experiment [5]; 1.09 in experiment [6]; 0.16 in experiment [7]. In experiment [4], the Activity entry is “Dose-dependent effect”.

As to `Fc1cc(F)c(-c2c(Cl)nc3ncnn3c2NC2CCCC2)c(F)c1`, the fold change (FC) in experiment [1] was 1.03; in experiment [2], 4.83; in experiment [3], 0.98; in experiment [5], 0.27; in experiment [6], 2.03; in experiment [7], 0.45. In addition, in experiment [4], the Activity result is “Dose-dependent effect”.

As to `Fc1cc(F)c(-c2c(Cl)nc3ncnn3c2NC2CCC2)c(F)c1`, the fold change (FC) worked out at 0.94 in experiment [1]; 1.75 in experiment [2]; 0.95 in experiment [3]; 0.13 in experiment [5]; 0.97 in experiment [6]; 0.23 in experiment [7]. Moreover, the Activity result in experiment [4] is “Dose-dependent effect”.

On to `Oc1c(-c2c(F)cc(F)cc2F)c(Cl)nc2ncnn12`, for which the fold change (FC) in experiment [1] was 1.06; in experiment [2] it was 1.03; in experiment [3], 1.02; in experiment [5] it was 0.17; in experiment [6], 1.04; in experiment [7], 0.17.

On to `C[C@H](Nc1c(-c2c(F)cccc2F)c(Cl)nc2ncnn12)C(F)(F)F`, for which the fold change (FC) in experiment [1] came to 1.06; in experiment [2] it was 5.28; in experiment [3] it was 1.02; in experiment [5] it was 0.16; in experiment [6], 2.2; in experiment [7], 0.39. The Activity entry in experiment [4] is “Dose-dependent effect”.

In the case of `C[C@H](Nc1c(-c2ccc(C#N)cc2F)c(Cl)nc2ncnn12)C(F)(F)F`, the fold change (FC) is 1 in experiment [1]; 3.64 in experiment [2]; 1 in experiment [3]; 0.37 in experiment [5]; 2.01 in experiment [6]; 0.67 in experiment [7].

Regarding `CC(C)[C@@H](Nc1c(-c2c(F)cc(F)cc2F)c(Cl)nc2ncnn12)C(F)(F)F`, the Activity result in experiment [4] is “Dose-dependent effect”.

Regarding `CCCNc1c(-c2c(F)cc(F)cc2F)c(Cl)nc2ncnn12`, the fold change (FC) in experiment [1] worked out at 1.14; in experiment [2] it was 1.14; in experiment [3], 0.86; in experiment [5], 0.27; in experiment [6], 1.15; in experiment [7] it was 0.26.

Turning to `C[C@H](Nc1c(-c2c(F)cc([S@@+]([O-])CCCN(C)C)cc2F)c(Cl)nc2ncnn12)C(F)(F)F`, the fold change (FC) was found to be 1.22 in experiment [1]; 1.39 in experiment [2]; 0.98 in experiment [3]; 0.34 in experiment [5]; 1.49 in experiment [6]; 0.32 in experiment [7].

Take `CC(C)[C@H](C)Nc1c(-c2c(F)cc(F)cc2F)c(Cl)nc2ncnn12`: the Activity entry in experiment [4] is “Dose-dependent effect”.

As to `C[C@H](Nc1c(Cc2c(F)cc(F)cc2F)c(Cl)nc2ncnn12)C(F)(F)F`, the fold change (FC) stood at 1.01 in experiment [1]; 1.43 in experiment [2]; 1.05 in experiment [3]; 0.09 in experiment [5]; 1.26 in experiment [6]; 0.1 in experiment [7].

Turning to `C[C@H](Nc1c(-c2c(F)cc(F)cc2F)c(Cl)nc2ncnn12)C(F)(F)F`, in experiment [4], the Activity entry was “Dose-dependent effect”.

Consider `C[C@H](Nc1c(-c2c(F)cc(F)cc2F)c(Cl)nc2ncnn12)C(C)(C)C`, for which the Activity result in experiment [4] was “Dose-dependent effect”.

In the case of `Fc1cc(F)c(-c2c(Cl)nc3ncnn3c2Nc2ccccc2)c(F)c1`, the fold change (FC) in experiment [1] is 1.1; in experiment [2], 1.05; in experiment [3], 0.96; in experiment [5] it was 0.09; in experiment [6], 1.14; in experiment [7] it was 0.08.

For the compound `C[C@H](Nc1c(-c2c(F)cc(N)cc2F)c(Cl)nc2ncnn12)C(F)(F)F`, the fold change (FC) in experiment [1] came to 0.97; in experiment [2] it was 0.69; in experiment [3] it was 0.96; in experiment [5], 0.17; in experiment [6], 0.94; in experiment [7] it was 0.13.

For the compound `Nc1c(-c2c(F)cc(F)cc2F)c(Cl)nc2ncnn12`, the fold change (FC) was 1.08 in experiment [1]; 1.12 in experiment [2]; 1.05 in experiment [3]; 0.09 in experiment [5]; 1.18 in experiment [6]; 0.08 in experiment [7].

With `C[C@H](Nc1c(-c2c(F)cc(S(=O)(=O)CCCN(C)C)cc2F)c(Cl)nc2ncnn12)C(F)(F)F`, the fold change (FC) in experiment [1] is 0.7; in experiment [2], 1.08; in experiment [3], 1.07; in experiment [5], 0.24; in experiment [6], 1.13; in experiment [7], 0.23.

For the compound `C[C@H](Nc1c(-c2c(F)cc([S+](C)[O-])cc2F)c(Cl)nc2ncnn12)C(F)(F)F` (stereo not given in full), the fold change (FC) was 0.96 in experiment [1]; 0.87 in experiment [2]; 0.93 in experiment [3]; 0.21 in experiment [5]; 0.84 in experiment [6]; 0.21 in experiment [7].

For `CC(C)(C)CNc1c(-c2c(F)cc(F)cc2F)c(Cl)nc2ncnn12`, the Activity entry in experiment [4] is “Dose-dependent effect”.

On to `CC(Oc1c(-c2c(F)cc(F)cc2F)c(Cl)nc2ncnn12)C(F)(F)F` (stereo not given), for which the fold change (FC) in experiment [1] came out at 1.03; in experiment [2], 1.01; in experiment [3], 1.04; in experiment [5], 0.19; in experiment [6], 0.91; in experiment [7], 0.21.

As for `CC(C)[C@@H](C)Nc1c(-c2ccc(C#N)cc2F)c(Cl)nc2ncnn12` (stereo in doubt; 67), the fold change (FC) is 0.99 in experiment [1]; 3.42 in experiment [2]; 0.93 in experiment [3]; 0.61 in experiment [5]; 2.79 in experiment [6]; 0.75 in experiment [7].

As for `N#Cc1cc(F)c(-c2c(Cl)nc3ncnn3c2N2CCCCCCC2)c(F)c1`, the fold change (FC) in experiment [1] came to 1.01; in experiment [2], 4.4; in experiment [3], 0.99; in experiment [5], 0.58; in experiment [6], 3.24; in experiment [7], 0.79.

With `C[C@H](Nc1c(-c2c(F)cc(S(C)(=O)=O)cc2F)c(Cl)nc2ncnn12)C(F)(F)F`, the fold change (FC) in experiment [1] came to 1.03; in experiment [2] it was 1.23; in experiment [3], 1.02; in experiment [5] it was 0.19; in experiment [6], 1.21; in experiment [7] it was 0.19.

For `Fc1cc(F)c(-c2c(Cl)nc3ncnn3c2NC2CC2)c(F)c1`, the fold change (FC) in experiment [1] amounted to 1.2; in experiment [2] it was 1.27; in experiment [3], 1.26; in experiment [5], 0.07; in experiment [6], 1.17; in experiment [7] it was 0.07.
